Compound activity: PubChem, Johns Hopkins Ion Channel Center
Rows were chosen to be rich in hits. Some 3.8% of all compounds tested hit in one or more screens of this group.
hERG protect: compounds protecting human hERG from proarrhythmic drug block; 310,000 compounds, 0.51% hits; CHO-hERG, FluxOR thallium flux, dofetilide IC70 present; Q12809; activation (rescue from dofetilide block), less the hit threshold, % at 10 µM;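 active = activation above the mean of controls blocked by dofetilide plus 5 SD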;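 also: thallium influx through hERG after potassium depolarization seen as dye fluorescence rise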
KCNQ1 inh: human KCNQ1 channel inhibition. B-score at 10 µM. 310,000 compounds, 1.3% hits. P51787. CHO-K1 KCNQ1, FluxOR thallium flux fluorescence; hits give high values. AID 2642;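 active = compounds whose thallium flux B-score, printed positive for inhibition, exceeds three library SD while starting fluorescence stays within three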;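 also: channel opened by potassium depolarization with thallium stimulus after 20 min compound exposure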
KCNK3 block: human KCNK3 channel inhibition, primary screen. B-score at 10 µM. CHO-KCNK3 thallium flux, FluxOR fluorescence; hits give low values. 340,000 compounds, 0.84% hits;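 active = B-score under library mean minus 4 SD, starting fluorescence ratio at most library mean plus 5 SD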;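 also: more negative B-score means stronger inhibition of thallium flux through KCNK3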
Kir21 block: blocks the mouse Kir2.1 inward-rectifier potassium channel; B-score at 10 µM; AID 1672; P35561; 310,000 compounds, 0.85% hits; HEK293-Kir2.1, FluxOR thallium flux fluorescence; hits give low values;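 active = fluorescence ratio B-score at or below minus 3 SD of library scores, with starting-brightness B-score within 2 SD, cut at about -4.2 in these data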;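 also: channel flux triggered by added potassium and thallium sulfate stimulus; B-score of peak minus minimum fluorescence over baseline after thallium stimulus; more negative B-score means stronger Kir2.1 block with less thallium influx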
Target sequence (P35561 whole entry, looked up): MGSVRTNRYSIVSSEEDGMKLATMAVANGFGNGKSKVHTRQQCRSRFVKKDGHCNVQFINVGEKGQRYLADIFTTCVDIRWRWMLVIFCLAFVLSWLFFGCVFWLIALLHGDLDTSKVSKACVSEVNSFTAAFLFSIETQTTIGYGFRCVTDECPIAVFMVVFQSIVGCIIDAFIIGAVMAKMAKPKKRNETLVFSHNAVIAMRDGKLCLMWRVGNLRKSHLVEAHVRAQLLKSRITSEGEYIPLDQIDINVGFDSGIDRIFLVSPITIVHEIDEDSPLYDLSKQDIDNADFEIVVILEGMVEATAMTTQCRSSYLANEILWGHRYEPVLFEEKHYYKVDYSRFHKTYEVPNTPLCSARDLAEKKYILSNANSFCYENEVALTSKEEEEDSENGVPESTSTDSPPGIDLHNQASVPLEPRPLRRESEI
KCNQ1 pot: potentiates or activates the human KCNQ1 potassium channel; CHO-K1 KCNQ1, thallium flux FluxOR fluorescence; hits give high values; B-score at 10 µM; 310,000 compounds, 0.35% hits; AID 2648;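 active = fluorescence ratio B-score, a plate-corrected score, at least three library SD, with initial intensity B-score within 5 SD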
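Assay system: CHO-K1 cells stably expressing KCNQ1; Medium: assay buffer with matched DMSO; Also added: K+/Tl+ depolarizing stimulus; Dosing: single dose; Timing: dye 90 min, compound 20 min, room temperature; Measured by: kinetic FluxOR thallium fluorescence, 10-s 1-Hz baseline, 110-s post-stimulus read; Read-out: peak-minus-minimum fluorescence over initial fluorescence, negative-control normalized, B-scored.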
KCNK9 inh: inhibitors of human KCNK9 two-pore domain potassium channel. Q9NPC2. HEK293 KCNK9, FluxOR thallium flux fluorescence; hits give low values. B-score at 10 µM. 310,000 compounds, 1.2% hits. AID 488922;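 active = ratio B-score over 3 SD below the library mean, with starting fluorescence within 5 SD of its mean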;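 also: negative B-score means less thallium flux so channel inhibition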
Each line names hits and unclear results; the compound was inactive in the other large screens.

COc1cc(/C=N/NS(=O)(=O)c2ccc(C)c([N+](=O)[O-])c2)cc([N+](=O)[O-])c1O	KCNQ1 inh 6
Cc1ccc(C2NC(c3ccc(C)cc3)C(C)C(=O)C2C)cc1 (stereo not given)	KCNK9 inh -7
CC(=O)C1(O)C(C)CC2C3CC(F)C4(O)CC(O)CCC4(C)C3CCC21C (stereo not given)	none (no result: hERG protect, KCNQ1 inh, Kir21 block, KCNQ1 pot, KCNK9 inh)
COc1ccc(CN2C[C@H](Cc3ccccc3)[C@@H](CC(=O)Nc3ccccc3)C2=O)cc1	none
COc1cc(CNCc2ccccn2)ccc1OCc1c(Cl)cccc1Cl	Kir21 block -8.79
Cc1c(-c2ccccc2)sc2nc[nH]c(=S)c12	hERG protect 30, KCNQ1 pot 91
O=C(/C=C/c1ccc(Cl)cc1Cl)c1nc2ccccc2[nH]1	none
CC(C)Nc1nc(Cl)nc(N(C#N)CN2C(=O)c3ccccc3C2=O)n1	Kir21 block -5.2
CCCCn1c(N)c(C(=S)NC(=O)CC(C)(C)C)c(=O)n(C)c1=O	hERG protect 25, KCNQ1 pot 18
COc1ccc(Nc2ncnc3ccccc23)c(OC)c1	none
Cc1ccc(CNC(=O)Cn2cnc3c(NC(=O)OCc4ccccc4)ncnc32)o1	none (no result: hERG protect, KCNQ1 inh, Kir21 block, KCNQ1 pot, KCNK9 inh)
Cc1cc(Cl)c(OCCOCCN2CCC(C)CC2)c(Br)c1	Kir21 block -5.2
O=C(/C=C/c1ccc([N+](=O)[O-])cc1)NCCOc1ccc(F)cc1	hERG protect 5.5
CC(C)COc1ccc(-c2nn(-c3ccccc3)cc2C(=O)Nc2nccs2)cc1	hERG protect 14, KCNQ1 pot 9
CCOc1ccc(NC(=S)NS(=O)(=O)c2cc(Br)ccc2OCC)cc1	hERG protect 7.1
Cc1ccc(-n2cc(CNCCCn3ccnc3C)c(-c3ccc(F)cc3)n2)cc1	Kir21 block -7.9
Cc1ccc(C(=O)Nc2nc(-c3ccco3)c(-c3ccco3)s2)o1	KCNK3 block -10.8 (no result: hERG protect, KCNQ1 inh, Kir21 block, KCNQ1 pot, KCNK9 inh)
COc1ccccc1CN(C)C(=O)CN1CCN(S(=O)(=O)c2ccc3c(c2)OCCCO3)CC1	none (no result: hERG protect, KCNQ1 inh, Kir21 block, KCNQ1 pot, KCNK9 inh)
Cc1cc(C(=O)CSc2nc3ccccc3c(=O)n2C)c(C)n1Cc1ccc2c(c1)OCO2	KCNK9 inh -7.9
CC1CC2=C(NC(=S)NC2c2ccccc2F)/C(=C/c2ccccc2F)C1 (stereo not given)	KCNQ1 inh 6
N#Cc1ccc(OCCN2CCc3ccccc3C2)cc1	none
CCOc1ccc(OCCNC(=O)c2cc(C3CC3)nc3c2cnn3C(C)C)cc1	KCNK3 block -8.9 (no result: hERG protect, KCNQ1 inh, Kir21 block, KCNQ1 pot, KCNK9 inh)
COc1ccc(NC(=O)C2C3C=CC4(O3)C2C(=O)N(CCN2CCCCC2C)C4C(=O)NC2CCCCC2)cc1 (stereo not given)	none
CCC1(C(=O)O)NC(c2cc(OC)ccc2O)C2C(=O)N(Cc3ccccc3)C(=O)C21 (stereo not given)	hERG protect 5.5
COc1cc(OC)c(OC)cc1CNCc1ccco1	none
O=S(=O)(Nc1ccccc1N1CCCCC1)c1ccc(Cl)s1	KCNK9 inh -7.4
C/C(=N\NC(=O)c1ccc(F)cc1)c1ccc(NC(=O)Cc2ccccc2)cc1	none
O=[N+]([O-])c1ccccc1S(=O)(=O)N1CCCc2ccccc21	none
O=C(NCc1ccccc1Cl)C(=O)NCC1OCCN1S(=O)(=O)c1ccc(F)cc1 (stereo not given)	none
COc1cccc(-c2nn3c(-c4cc(C)[nH]n4)nnc3s2)c1	hERG protect 5.9
COc1ccc(C2CCCN2CC(O)COc2ccccc2C(C)C)cc1 (stereo not given)	Kir21 block -11
COc1ccc(C(=O)N[C@H](C(=O)N2CCN(c3ccccc3F)CC2)C(C)C)cc1	hERG protect 4.9
COc1ccc(C(=O)/C=C/c2cccc(OCc3ccccc3)c2)cc1CSCC(=O)O	Kir21 block -6.2
COc1cccc(CNC(=O)COC(=O)c2cc([N+](=O)[O-])ccc2N2CCCC2)c1	none (no result: hERG protect, KCNQ1 inh, Kir21 block, KCNQ1 pot, KCNK9 inh)
COc1ccc(C(=O)O)cc1S(=O)(=O)Nc1ccccc1Cc1ccccc1	none
O=C(O)CCc1cc(I)c(Oc2ccc(O)c(I)c2)c(I)c1	hERG protect 29, KCNQ1 pot 49 (no result: KCNK3 block)
O=C(CC(c1ccccc1)C1CCCCC1=O)c1ccccc1 (stereo not given)	none (no result: hERG protect, KCNQ1 inh, Kir21 block, KCNQ1 pot, KCNK9 inh)
